From ChEMBL document CHEMBL4823318, “Kinetic and structural investigations of novel inhibitors of human epithelial 15-lipoxygenase-2” (Bioorg Med Chem, 2021)

Columns and labels:
HEK-293T = experiment: Cytotoxicity against human HEK293T cells expressing human 15-LOX-2 at 10 uM measured after 1 hr by cell survival assay; type: cell-based
Method in brief: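 HEK293T cells stably overexpressing h15-LOX-2 were kept in MEM with 10% FBS, 2 mM glutamine, penicillin/streptomycin and 640 ug/ml G418. Cells were exposed to 0.2% DMSO, 10 μM or 20 μM inhibitor for 1 h. Medium was then replaced and cells were checked daily for death.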

Homo sapiens [1] = organism: Homo sapiens; experiment: Selectivity ratio of IC50 for inhibition of human COX2 to IC50 for inhibition of human 15-LOX-2
Method in brief: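 Ovine COX-1 or human recombinant COX-2 (~3 μg) was used in 0.1 M Tris-HCl pH 8.0 with 5 mM EDTA, 2 mM phenol and 1 μM hemin at 37 °C. Inhibitor was preincubated with enzyme for 5 min, then ~100 μM AA was added. O2 consumption was recorded with an oxygen electrode, and rates were compared to the DMSO control, in duplicate.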

Homo sapiens [2] = organism: Homo sapiens; experiment: Selectivity ratio of IC50 for inhibition of human 12-LOX to IC50 for inhibition of human 15-LOX-2
Method in brief: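 Conjugated diene formation was followed at 234 nm. Rates were compared with the DMSO control at a single 25 μM inhibitor concentration, in duplicate.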

Homo sapiens [3] = organism: Homo sapiens; experiment: Selectivity ratio of IC50 for inhibition of human 15-LOX-1 to IC50 for inhibition of human 15-LOX-2
Method in brief: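 h15-LOX-1 (~60 nM total protein) was run at 23 °C, stirred, in 25 mM HEPES pH 7.5, 0.01% Triton X-100 and 10 μM AA. Diene product was read at 234 nm. Inhibition at 25 μM inhibitor was taken against the DMSO rate, in duplicate.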

[4] = biological target: T1, Polyunsaturated fatty acid lipoxygenase ALOX15B (Homo sapiens) (UniProt O15296); experiment: Competitive inhibition of human 15-LOX-2 assessed as equilibrium dissociation constant from catalytic site by measuring 15-HpETE by Dixon plots and Dixon replots analysis
T1 sequence (whole entry): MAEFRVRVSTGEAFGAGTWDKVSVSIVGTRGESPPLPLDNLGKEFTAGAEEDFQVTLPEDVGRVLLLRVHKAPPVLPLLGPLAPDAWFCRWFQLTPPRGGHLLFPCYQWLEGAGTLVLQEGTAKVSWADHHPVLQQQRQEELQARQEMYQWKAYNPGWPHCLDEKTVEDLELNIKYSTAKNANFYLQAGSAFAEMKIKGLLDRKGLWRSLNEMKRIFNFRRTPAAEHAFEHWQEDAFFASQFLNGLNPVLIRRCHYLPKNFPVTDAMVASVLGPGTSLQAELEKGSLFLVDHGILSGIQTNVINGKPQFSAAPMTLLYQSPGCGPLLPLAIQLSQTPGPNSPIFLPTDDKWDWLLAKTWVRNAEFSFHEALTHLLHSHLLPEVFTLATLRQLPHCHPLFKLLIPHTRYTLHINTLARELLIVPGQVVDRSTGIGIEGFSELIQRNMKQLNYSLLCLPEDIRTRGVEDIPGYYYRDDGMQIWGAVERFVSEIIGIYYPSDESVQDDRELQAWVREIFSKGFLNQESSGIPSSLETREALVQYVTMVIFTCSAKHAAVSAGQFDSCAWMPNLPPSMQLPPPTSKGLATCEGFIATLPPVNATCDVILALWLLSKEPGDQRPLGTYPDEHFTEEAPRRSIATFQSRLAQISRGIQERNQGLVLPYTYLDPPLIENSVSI
Method in brief: (§1)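 Steady-state kinetics with h15-LOX-2 at 23 °C in stirred 25 mM HEPES pH 7.5, 0.01% Triton X-100, with 0.7–20 μM AA, reaction started by adding enzyme. Initial rates at varied inhibitor levels were fit to Henri-Michaelis-Menten for Vmax and Km. Slopes from Dixon plots (1/v vs [I]) were replotted against 1/[S]. Kic = (Km/Vmax)/replot slope; Kiu = (1/Vmax)/replot y-intercept.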

Homo sapiens [5] = organism: Homo sapiens; experiment: Selectivity ratio of IC50 for inhibition of ovine COX1 to IC50 for inhibition of human 15-LOX-2
Homo sapiens [6] = organism: Homo sapiens; experiment: Selectivity ratio of IC50 for inhibition of human 5-LOX to IC50 for inhibition of human 15-LOX-2
[7] = biological target: T1, Polyunsaturated fatty acid lipoxygenase ALOX15B (Homo sapiens); experiment: Uncompetitive inhibition of human 15-LOX-2 assessed as equilibrium dissociation constant from secondary site by measuring 15-HpETE by Dixon plots and Dixon replots analysis; method in brief: as §1
[8] = biological target: T2, Polyunsaturated fatty acid lipoxygenase ALOX8 (Mus musculus, UniProt O35936); experiment: Inhibition of mouse 15-LOX2 assessed as enzymatic rate using arachidonic acid as substrate by UV/Vis spectrophotometric analysis
T2 sequence (O35936 whole entry): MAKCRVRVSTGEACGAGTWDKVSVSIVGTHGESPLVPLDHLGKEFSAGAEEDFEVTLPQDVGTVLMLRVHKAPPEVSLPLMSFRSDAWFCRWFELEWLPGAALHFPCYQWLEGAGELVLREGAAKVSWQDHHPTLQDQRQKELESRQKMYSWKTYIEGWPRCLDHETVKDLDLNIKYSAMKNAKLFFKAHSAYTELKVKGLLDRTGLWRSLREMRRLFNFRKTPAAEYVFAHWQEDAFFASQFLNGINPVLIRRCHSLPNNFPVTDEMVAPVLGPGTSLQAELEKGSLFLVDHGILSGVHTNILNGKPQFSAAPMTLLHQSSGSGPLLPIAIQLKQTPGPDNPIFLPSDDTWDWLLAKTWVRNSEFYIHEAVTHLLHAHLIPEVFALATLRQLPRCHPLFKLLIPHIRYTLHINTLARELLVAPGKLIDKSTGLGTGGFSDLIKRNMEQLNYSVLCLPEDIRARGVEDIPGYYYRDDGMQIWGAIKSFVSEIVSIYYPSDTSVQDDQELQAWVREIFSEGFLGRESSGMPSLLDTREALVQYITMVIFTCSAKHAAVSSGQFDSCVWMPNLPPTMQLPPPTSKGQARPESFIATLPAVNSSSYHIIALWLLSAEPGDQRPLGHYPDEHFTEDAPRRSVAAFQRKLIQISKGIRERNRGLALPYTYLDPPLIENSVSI

[9] = biological target: Prostaglandin G/H synthase 1 (Ovis aries) (UniProt P05979); experiment: Inhibition of ovine COX-1 assessed as enzymatic rate using arachidonic acid as substrate by oxygen electrode measurement of oxygen consumption

Ratio IC50 (Homo sapiens [1]) | Ratio IC50 (Homo sapiens [2]) | Ratio IC50 (Homo sapiens [3]) | Kic [4] [µM] | Ratio IC50 (Homo sapiens [5]) | Ratio IC50 (Homo sapiens [6]) | Kiuc [7] [µM] | IC50 [8] [µM] | IC50 [9] [µM] | SMILES | Activity (HEK-293T)
 |  |  |  |  |  |  |  |  | Cc1ccc(CSc2ncn(-c3ccccc3)n2)cc1 | Non-Toxic
> 50 | > 50 | > 50 | 0.9 | > 50 | > 50 | 3.4 | > 50 | > 100 | CCc1ccc(CSc2nccn2-c2ccccc2)cc1 | Non-Toxic
> 50 | > 50 | > 50 | 0.7 | > 50 | > 50 |  | > 50 | > 100 | FC(F)(F)c1ccc(CSc2nccn2-c2ccccc2)cc1 | Non-Toxic
 |  |  |  |  |  |  | > 50 | > 100 | Brc1ccc(CSc2nccn2-c2ccccc2)cc1 | Non-Toxic
